The record followed here is ChEMBL document CHEMBL1268891, “Novel synthetic 2-amino-10-(3,5-dimethoxy)benzyl-9(10H)-acridinone derivatives as potent DNA-binding antiproliferative agents” (Bioorg Med Chem, 2010).

The structures appear in SMILES notation. The source made the active and inactive calls. The calls are words filed in the database; no cut-off is given here.

Assay [1] deals with T1, DNA topoisomerase 1 (Homo sapiens) (UniProt P11387).
T1 sequence (whole entry): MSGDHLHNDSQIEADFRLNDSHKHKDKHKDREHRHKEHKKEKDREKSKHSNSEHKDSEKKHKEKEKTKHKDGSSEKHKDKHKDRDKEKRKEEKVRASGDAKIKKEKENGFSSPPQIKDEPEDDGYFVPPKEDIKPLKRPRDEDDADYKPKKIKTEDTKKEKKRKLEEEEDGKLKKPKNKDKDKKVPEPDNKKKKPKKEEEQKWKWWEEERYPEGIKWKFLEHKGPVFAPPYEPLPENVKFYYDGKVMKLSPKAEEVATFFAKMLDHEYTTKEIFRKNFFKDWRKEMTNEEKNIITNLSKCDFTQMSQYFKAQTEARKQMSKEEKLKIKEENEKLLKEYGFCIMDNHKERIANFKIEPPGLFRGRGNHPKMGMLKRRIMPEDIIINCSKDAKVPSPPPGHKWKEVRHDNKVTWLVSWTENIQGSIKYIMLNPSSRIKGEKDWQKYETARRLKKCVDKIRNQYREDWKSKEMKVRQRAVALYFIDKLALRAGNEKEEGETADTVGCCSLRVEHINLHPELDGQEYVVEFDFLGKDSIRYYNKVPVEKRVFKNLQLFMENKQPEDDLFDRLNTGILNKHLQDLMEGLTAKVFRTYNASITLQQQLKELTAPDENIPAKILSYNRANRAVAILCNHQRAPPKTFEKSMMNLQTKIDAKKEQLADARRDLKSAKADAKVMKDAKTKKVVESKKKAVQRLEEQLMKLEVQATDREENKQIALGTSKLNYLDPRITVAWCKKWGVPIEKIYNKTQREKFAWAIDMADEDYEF
Description: Inhibition of human recombinant DNA topoisomerase 1-mediated DNA cleavage assessed as relaxation of supercoiled pBR322 plasmid DNA at 50 uM […] by ethidium bromide staining. The method, boiled down: (§1)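 pBR322 (100 ng) incubated with 1.0 unit recombinant human topoisomerase I, with or without compound (10–50 or 250 μM), for 30 min at 37 °C. DMSO control included. Products run on 1% agarose in TAE at 100 V for 25 min and stained with ethidium bromide.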

The next assay has as its system CCRF-CEM. Description: Cytotoxicity against human CCRF-CEM cells after 48 hrs by MTT assay. The format is functional, cell-based. The method, boiled down: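 CCRF-CEM cells grown in RPMI 1640 with 10% FBS and penicillin/streptomycin at 37 °C, 5% CO₂. Seeded at 2×10^5 cells/mL and exposed to graded doses from DMSO stock, in quintuplicate, for 48 h. MTT (5 mg/mL) added for 4 h, formazan dissolved in DMSO and read at 490 nm. IC50 is the concentration giving 50% growth inhibition.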

Assay [2] deals with T1, DNA topoisomerase 1 (Homo sapiens). Description: Inhibition of human recombinant DNA topoisomerase 1-mediated DNA cleavage assessed as relaxation of supercoiled pBR322 plasmid DNA at 250 uM […] by ethidium bromide staining. The method, boiled down: as §1
The next assay relates to MCF7. Kind of assay: Cytotoxicity against human MCF7 cells after 48 hrs by MTT assay. Type of assay: functional, cell-based. Particulars: MCF7, 48 h. The essentials: (§2)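 A549, HepG2 and MCF7 cells grown in DMEM with 10% FBS and penicillin/streptomycin at 37 °C, 5% CO₂. Seeded at 2×10^5 cells/mL and treated with graded doses from DMSO stock, in quintuplicate, for 48 h. MTT added for 4 h, formazan dissolved in DMSO and read at 490 nm. IC50 is the concentration giving 50% growth inhibition.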

Assay [3] has as its system Calf thymus DNA. Kind of assay: Binding affinity to calf thymus DNA assessed as intercalation at 20 uM by fluorescence emission spectral analysis. Type of assay: nucleic-acid assay. As to conditions: Bos taurus. The method, boiled down:
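Compound at about 20 μM final (from 5 mM DMSO stock) in 10 mM Tris-HCl, 50 mM NaCl, pH 7.2, with or without ct DNA at 20 or 40 μM final. Emission recorded after equilibrium on excitation at 380 nm. DNA concentration set by A260 (6600 M⁻¹ cm⁻¹ per phosphate; A260:A280 1.87).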

The test system of the next assay is HepG2. Description: Cytotoxicity against human HepG2 cells after 48 hrs by MTT assay. The format is functional, cell-based. As to conditions: HepG2, 48 h. The essentials:
as §2
In general terms: Formazan colour is commonly taken as a measure of viable cells.

The subject of assay [4] is Calf thymus DNA. Kind of assay: Binding affinity to calf thymus DNA assessed as intercalation by UV-vis spectral analysis. Type of assay: nucleic-acid assay. Particulars: Bos taurus. The method, boiled down:
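Compound at 40 μM titrated with ct DNA at 0–80 μM in 10 mM Tris-HCl, 50 mM NaCl, pH 7.2. Incubated 5 min, then spectra read in a 1.0 cm quartz cell. Kb obtained from a plot of [DNA]/(εa−εf) against [DNA], with DNA concentration in base pairs.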

A further assay has as its system A549. Kind of assay: Cytotoxicity against human A549 cells after 48 hrs by MTT assay. Particulars: A549, 48 h. The format is functional, cell-based. The essentials: as §2

One may read the IC50 as the point on the concentration scale where inhibition reaches its midpoint. Read a high IC50 as lower potency. For `COc1cc(Cn2c3ccccc3c(=O)c3cc(NC(=O)CCN(CCO)CCO)ccc32)cc(OC)c1`, in assay [1], the result was inactive. In addition, half-maximal inhibition in the assay with CCRF-CEM (IC50) required 950 nM. Also, in assay [2], the outcome was Active.
On the same counts, the results for `CCN(CC)CCC(=O)Nc1ccc2c(c1)c(=O)c1ccccc1n2Cc1cc(OC)cc(OC)c1` are “inactive”, 720 nM and “Active”.
On the same counts, the results for `COc1cc(Cn2c3ccccc3c(=O)c3cc(NC(=O)CCN4CCC(O)CC4)ccc32)cc(OC)c1` are “inactive”, 640 nM and “Active”.
The matching figures for `COc1cc(Cn2c3ccccc3c(=O)c3cc(NC(=O)CCCN)ccc32)cc(OC)c1`: “inactive”, 670 nM and “Active”.
As to `COc1cc(Cn2c3ccccc3c(=O)c3cc(NC(=O)CN)ccc32)cc(OC)c1`, the result (in assay [1]; with Calf thymus DNA [3]) was Active. For the same molecule, the IC50 in the assay with MCF7 is 11700 nM; in the assay on CCRF-CEM it was 390 nM; in the assay on HepG2 it was 6500 nM; with A549, 3400 nM. Moreover, the Kb in the assay on Calf thymus DNA [4] was found to be 1.5 ×10⁵ /M.
In the case of `COc1cc(Cn2c3ccccc3c(=O)c3cc(NC(=O)CCN4CCCCC4)ccc32)cc(OC)c1`, the result in assay [1] was inactive. This molecule showed an IC50 with CCRF-CEM of 600 nM. Besides, the result in assay [2] was Active.
The matching figures for `COc1cc(Cn2c3ccccc3c(=O)c3cc(NC(=O)CCN)ccc32)cc(OC)c1`: “inactive”, 2550 nM and “Active”.
As to `COc1cc(Cn2c3ccccc3c(=O)c3cc(NC(=O)CCN4CCCC4)ccc32)cc(OC)c1`, the outcome in assay [1] was inactive. For the same molecule, the IC50 turned out to be 5700 nM in the assay on MCF7, 280 nM with CCRF-CEM, 4000 nM in the assay on HepG2 and 25900 nM in the assay on A549. Besides, the outcome (with Calf thymus DNA [3]; in assay [2]) was Active. The Kb with Calf thymus DNA [4] was determined as 5 ×10⁴ /M.
Turning to `COc1cc(Cn2c3ccccc3c(=O)c3cc(NC(=O)C(N)CCCCN)ccc32)cc(OC)c1` (stereo unspecified), the result in assay [1] was inactive. The molecule also returned an IC50 with CCRF-CEM of 750 nM. In assay [2], the outcome was Active.
The matching figures for `COc1cc(Cn2c3ccccc3c(=O)c3cc(NC(=O)CCCCCN)ccc32)cc(OC)c1`: “inactive”, 750 nM and “Active”.
As for `COc1cc(Cn2c3ccccc3c(=O)c3cc(NC(=O)C(N)C(C)C)ccc32)cc(OC)c1` (stereo unspecified), the outcome in assay [1] was inactive. Moreover, in the assay with CCRF-CEM, the IC50 was 810 nM. Further, the outcome in assay [2] was Active.
The matching figures for `COc1cc(Cn2c3ccccc3c(=O)c3cc(NC(=O)C(C)N)ccc32)cc(OC)c1` (stereo unspecified): “inactive”, 610 nM and “Active”.
The matching figures for `COc1cc(Cn2c3ccccc3c(=O)c3cc(NC(=O)CCN(C)C)ccc32)cc(OC)c1`: “inactive”, 910 nM and “Active”.
`COc1cc(Cn2c3ccccc3c(=O)c3cc(NC(=O)CCN4CCOCC4)ccc32)cc(OC)c1`: in assay [1], the outcome was inactive. In the assay on CCRF-CEM, the IC50 was determined as 3010 nM. In assay [2], the result was Active.
`COc1cc(Cn2c3ccccc3c(=O)c3ccccc32)cc(OC)c1`: the outcome in assay [1] was inactive. The result in assay [2] was Active.
For `COc1cc(Cn2c3ccccc3c(=O)c3cc(NC(=O)CCCCN)ccc32)cc(OC)c1`, the result in assay [1] was inactive. The molecule also had an IC50 in the assay on CCRF-CEM of 1190 nM. Besides, the outcome in assay [2] was Active.
